From ChEMBL document CHEMBL1150387, “Development and experimental validation of a docking strategy for the generation of kinase-targeted libraries” (J Med Chem, 2008)

Key:
[1] = biological target: 3-phosphoinositide-dependent protein kinase 1 (Homo sapiens) (UniProt O15530); experiment: Inhibition of PDK1 at 10 uM by HTRF assay relative to control
[2] = biological target: Serine/threonine-protein kinase Chk2 (Homo sapiens) (UniProt O96017); experiment: Inhibition of CHK2 at 10 uM by HTRF assay relative to control
In short: (§1)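 HTRF kinase assay, one panel of kinases. Inhibitor stock 50 µM in 100% DMSO; tested at 10 µM. ATP and substrate at final levels near Km. Final buffer: 50 mM Hepes/NaOH pH 7.4, 40 µM Na3VO4, 0.005% Tween-20, 1 mM DTT, MnCl2 or MgCl2 at kinase-dependent levels. Started by adding ATP/substrate. Reaction run at room temperature, time varied by kinase. Detection mix in 50 mM Hepes pH 7.4, 0.1% BSA, 150 mM KF, incubated ≥1 h at room temperature. Activity expressed as % of uninhibited control; n=2.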

[3] = biological target: Cyclin-dependent kinase 2 (Homo sapiens) (UniProt P24941); experiment: Inhibition of CDK2 at 10 uM by HTRF assay relative to control
In short: as §1

[4] = biological target: Mitogen-activated protein kinase 1 (Homo sapiens) (UniProt P28482); experiment: Inhibition of ERK2 at 10 uM by HTRF assay relative to control
In short: as §1

[5] = biological target: Protein kinase C gamma type (Homo sapiens) (UniProt P05129); experiment: Inhibition of PKCgamma at 10 uM by HTRF assay relative to control
In short: as §1

[6] = biological target: T1, Ephrin type-B receptor 4 (Homo sapiens) (UniProt P54760); experiment: Inhibition of EphB4 at 10 uM by HTRF assay relative to control
T1 sequence (whole entry): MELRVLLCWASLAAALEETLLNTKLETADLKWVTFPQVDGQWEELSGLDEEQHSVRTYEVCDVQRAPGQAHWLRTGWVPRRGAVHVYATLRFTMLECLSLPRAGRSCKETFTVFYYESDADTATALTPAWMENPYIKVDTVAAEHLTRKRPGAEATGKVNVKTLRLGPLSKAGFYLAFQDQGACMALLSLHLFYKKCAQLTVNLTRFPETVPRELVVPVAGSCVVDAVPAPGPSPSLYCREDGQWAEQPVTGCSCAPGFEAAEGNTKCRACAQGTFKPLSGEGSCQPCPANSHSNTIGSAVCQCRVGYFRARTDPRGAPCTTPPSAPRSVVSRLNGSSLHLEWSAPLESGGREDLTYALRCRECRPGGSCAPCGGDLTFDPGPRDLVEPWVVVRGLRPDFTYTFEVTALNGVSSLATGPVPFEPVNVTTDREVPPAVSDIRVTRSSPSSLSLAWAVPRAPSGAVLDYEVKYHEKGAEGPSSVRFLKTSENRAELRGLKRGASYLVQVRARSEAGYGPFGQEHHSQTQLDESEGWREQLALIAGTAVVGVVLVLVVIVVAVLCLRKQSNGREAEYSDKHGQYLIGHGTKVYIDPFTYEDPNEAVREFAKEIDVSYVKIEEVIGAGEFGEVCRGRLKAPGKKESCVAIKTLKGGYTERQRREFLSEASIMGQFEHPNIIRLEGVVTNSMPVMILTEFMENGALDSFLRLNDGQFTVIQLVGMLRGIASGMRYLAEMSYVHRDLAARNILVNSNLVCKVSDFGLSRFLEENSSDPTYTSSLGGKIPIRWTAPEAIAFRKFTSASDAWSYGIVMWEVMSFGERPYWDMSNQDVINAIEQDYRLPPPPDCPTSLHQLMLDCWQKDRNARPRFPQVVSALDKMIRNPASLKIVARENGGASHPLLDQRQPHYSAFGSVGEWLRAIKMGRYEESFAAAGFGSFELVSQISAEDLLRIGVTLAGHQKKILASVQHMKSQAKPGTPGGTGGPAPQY
In short: as §1

[7] = biological target: T2, Tyrosine-protein kinase ZAP-70 (Homo sapiens) (UniProt P43403); experiment: Inhibition of ZAP70 at 10 uM by HTRF assay relative to control
T2 sequence (whole entry): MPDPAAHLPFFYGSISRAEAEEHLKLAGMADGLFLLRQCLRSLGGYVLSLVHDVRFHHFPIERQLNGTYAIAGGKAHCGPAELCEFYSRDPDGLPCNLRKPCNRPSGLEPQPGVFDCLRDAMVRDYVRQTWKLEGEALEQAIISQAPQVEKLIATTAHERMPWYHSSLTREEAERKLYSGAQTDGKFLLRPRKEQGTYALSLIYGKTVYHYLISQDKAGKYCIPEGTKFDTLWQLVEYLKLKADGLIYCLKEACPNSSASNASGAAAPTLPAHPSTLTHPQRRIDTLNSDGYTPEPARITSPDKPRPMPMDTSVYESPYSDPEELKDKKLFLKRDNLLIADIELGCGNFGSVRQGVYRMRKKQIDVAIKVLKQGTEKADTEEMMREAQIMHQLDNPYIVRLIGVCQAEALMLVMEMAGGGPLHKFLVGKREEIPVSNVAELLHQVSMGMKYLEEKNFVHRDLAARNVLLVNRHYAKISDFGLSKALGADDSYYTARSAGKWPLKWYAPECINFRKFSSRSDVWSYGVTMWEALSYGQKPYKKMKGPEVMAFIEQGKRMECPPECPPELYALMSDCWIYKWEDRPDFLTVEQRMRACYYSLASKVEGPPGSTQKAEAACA
In short: as §1

[8] = biological target: Vascular endothelial growth factor receptor 1 (Homo sapiens) (UniProt P17948); experiment: Inhibition of FLT1 at 10 uM by HTRF assay relative to control
In short: as §1

[9] = biological target: Mitogen-activated protein kinase 14 (Homo sapiens) (UniProt Q16539); experiment: Inhibition of p38alpha at 10 uM by HTRF assay relative to control
In short: as §1

[10] = Inhibition of AMPKalpha at 10 uM by HTRF assay relative to control
In short: as §1

[11] = biological target: Mitogen-activated protein kinase 9 (Homo sapiens) (UniProt P45984); experiment: Inhibition of JNK2 at 10 uM by HTRF assay relative to control
In short: as §1

Vascular endothelial growth factor receptor 1 (Homo sapiens), sequence (P17948 whole entry): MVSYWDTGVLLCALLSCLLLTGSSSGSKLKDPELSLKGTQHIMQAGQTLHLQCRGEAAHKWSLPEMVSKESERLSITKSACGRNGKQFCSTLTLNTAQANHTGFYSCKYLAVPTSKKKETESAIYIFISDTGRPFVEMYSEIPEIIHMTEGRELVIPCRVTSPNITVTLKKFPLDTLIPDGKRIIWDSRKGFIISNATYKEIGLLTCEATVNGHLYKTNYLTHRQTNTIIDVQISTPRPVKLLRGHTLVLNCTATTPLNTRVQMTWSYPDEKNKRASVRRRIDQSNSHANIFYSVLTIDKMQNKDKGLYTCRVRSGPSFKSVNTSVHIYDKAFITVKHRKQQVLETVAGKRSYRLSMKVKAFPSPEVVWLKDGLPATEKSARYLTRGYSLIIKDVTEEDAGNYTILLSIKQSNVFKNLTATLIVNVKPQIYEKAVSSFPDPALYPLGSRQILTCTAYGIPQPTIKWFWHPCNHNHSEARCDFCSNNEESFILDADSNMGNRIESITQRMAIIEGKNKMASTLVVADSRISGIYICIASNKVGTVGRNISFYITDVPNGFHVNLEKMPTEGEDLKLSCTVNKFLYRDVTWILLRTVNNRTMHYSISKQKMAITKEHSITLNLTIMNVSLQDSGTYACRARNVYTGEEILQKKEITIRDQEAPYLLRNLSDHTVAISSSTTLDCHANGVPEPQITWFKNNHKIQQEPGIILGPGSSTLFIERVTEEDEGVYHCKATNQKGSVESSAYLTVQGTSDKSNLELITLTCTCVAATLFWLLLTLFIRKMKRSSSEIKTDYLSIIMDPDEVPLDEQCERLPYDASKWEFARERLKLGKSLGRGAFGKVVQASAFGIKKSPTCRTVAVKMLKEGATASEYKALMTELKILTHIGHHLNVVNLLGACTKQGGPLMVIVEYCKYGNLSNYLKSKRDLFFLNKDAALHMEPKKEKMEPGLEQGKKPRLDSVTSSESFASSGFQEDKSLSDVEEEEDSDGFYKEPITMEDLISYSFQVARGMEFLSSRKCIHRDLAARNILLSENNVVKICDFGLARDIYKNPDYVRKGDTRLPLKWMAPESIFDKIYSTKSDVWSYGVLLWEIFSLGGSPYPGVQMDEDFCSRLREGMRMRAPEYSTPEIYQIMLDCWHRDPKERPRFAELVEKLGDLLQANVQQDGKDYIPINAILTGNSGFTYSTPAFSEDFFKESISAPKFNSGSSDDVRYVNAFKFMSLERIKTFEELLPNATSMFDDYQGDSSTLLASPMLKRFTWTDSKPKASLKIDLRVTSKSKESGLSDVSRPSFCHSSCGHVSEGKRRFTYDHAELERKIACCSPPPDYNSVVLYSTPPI
Mitogen-activated protein kinase 1 (Homo sapiens), sequence (P28482 whole entry): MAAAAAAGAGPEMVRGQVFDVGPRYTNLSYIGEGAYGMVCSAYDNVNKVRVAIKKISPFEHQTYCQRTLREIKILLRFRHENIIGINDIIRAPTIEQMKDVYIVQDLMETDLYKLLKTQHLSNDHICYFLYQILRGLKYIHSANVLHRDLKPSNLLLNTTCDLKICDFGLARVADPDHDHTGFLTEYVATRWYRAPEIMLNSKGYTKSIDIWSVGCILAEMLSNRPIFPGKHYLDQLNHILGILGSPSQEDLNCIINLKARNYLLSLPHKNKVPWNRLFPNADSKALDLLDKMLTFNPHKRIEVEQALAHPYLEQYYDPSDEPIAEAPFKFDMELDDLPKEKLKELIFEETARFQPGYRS
3-phosphoinositide-dependent protein kinase 1 (Homo sapiens), sequence (O15530 whole entry, looked up): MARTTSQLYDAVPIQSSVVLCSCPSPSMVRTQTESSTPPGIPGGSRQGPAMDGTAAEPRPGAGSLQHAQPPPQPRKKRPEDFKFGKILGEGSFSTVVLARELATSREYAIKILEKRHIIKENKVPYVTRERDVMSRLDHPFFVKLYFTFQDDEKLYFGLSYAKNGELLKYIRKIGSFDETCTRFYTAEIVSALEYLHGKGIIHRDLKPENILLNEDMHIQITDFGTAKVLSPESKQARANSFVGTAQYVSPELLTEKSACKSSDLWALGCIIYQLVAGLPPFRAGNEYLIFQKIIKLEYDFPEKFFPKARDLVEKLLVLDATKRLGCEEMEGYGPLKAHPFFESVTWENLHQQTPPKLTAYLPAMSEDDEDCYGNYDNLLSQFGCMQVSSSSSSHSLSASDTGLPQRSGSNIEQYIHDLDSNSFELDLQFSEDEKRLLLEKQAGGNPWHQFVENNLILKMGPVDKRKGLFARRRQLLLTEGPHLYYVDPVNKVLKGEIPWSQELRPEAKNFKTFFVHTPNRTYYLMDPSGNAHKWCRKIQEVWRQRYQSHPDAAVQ
Serine/threonine-protein kinase Chk2 (Homo sapiens), sequence (O96017 whole entry): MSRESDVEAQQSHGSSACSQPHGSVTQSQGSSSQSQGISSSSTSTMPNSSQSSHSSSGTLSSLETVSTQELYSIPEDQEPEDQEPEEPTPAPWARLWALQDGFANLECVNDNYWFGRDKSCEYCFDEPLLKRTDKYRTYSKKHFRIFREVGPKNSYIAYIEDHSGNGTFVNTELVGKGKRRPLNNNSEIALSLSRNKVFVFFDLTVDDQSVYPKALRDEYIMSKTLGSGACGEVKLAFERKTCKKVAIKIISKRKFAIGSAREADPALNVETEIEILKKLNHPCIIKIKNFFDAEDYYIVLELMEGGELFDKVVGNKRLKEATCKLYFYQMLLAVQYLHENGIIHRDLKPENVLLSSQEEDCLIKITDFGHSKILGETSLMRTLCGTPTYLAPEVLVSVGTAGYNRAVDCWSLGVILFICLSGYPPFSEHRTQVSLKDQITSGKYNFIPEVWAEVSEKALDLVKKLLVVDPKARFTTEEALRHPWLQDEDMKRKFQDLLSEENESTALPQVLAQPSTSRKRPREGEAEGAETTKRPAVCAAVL
Mitogen-activated protein kinase 14 (Homo sapiens), sequence (Q16539 whole entry): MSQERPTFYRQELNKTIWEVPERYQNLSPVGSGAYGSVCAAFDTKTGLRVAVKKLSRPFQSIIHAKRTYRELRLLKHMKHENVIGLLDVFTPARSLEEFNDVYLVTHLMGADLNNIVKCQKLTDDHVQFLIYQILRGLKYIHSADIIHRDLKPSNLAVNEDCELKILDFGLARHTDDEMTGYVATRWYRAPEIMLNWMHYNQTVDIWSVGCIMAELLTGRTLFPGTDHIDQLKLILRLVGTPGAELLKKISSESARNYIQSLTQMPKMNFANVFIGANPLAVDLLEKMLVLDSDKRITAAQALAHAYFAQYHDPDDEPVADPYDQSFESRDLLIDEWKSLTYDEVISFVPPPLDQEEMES
Mitogen-activated protein kinase 9 (Homo sapiens), sequence (P45984 whole entry, looked up): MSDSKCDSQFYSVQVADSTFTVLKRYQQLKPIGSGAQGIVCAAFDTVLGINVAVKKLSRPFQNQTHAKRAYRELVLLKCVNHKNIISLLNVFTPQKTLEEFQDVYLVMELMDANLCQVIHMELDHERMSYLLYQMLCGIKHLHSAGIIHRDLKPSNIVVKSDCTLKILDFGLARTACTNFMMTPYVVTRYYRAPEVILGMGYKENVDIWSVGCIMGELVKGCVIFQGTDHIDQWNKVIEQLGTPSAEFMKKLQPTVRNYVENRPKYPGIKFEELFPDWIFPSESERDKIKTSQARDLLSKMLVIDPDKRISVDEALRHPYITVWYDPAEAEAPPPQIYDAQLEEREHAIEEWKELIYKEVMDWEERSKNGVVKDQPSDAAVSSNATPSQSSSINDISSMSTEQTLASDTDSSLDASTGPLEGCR

Structure (SMILES)	inhibition [1] [%]	inhibition [2] [%]	inhibition [3] [%]	inhibition [4] [%]	inhibition [5] [%]	inhibition [6] [%]	inhibition [7] [%]	inhibition [8] [%]	inhibition [9] [%]	inhibition [10] [%]	inhibition [11] [%]
Cc1cccc(N(C)c2cc(Nc3cccc(C(=O)N(C)CCc4ccccn4)c3)ncn2)c1	0	0	21	6	6	0	4	3	5	0	4
O=C(COc1ccccc1)N1CCN(c2nccc(Nc3ccc4ncsc4c3)n2)CC1	0	6	8	0	14	0	0	3	7	49	44
COC(=O)C(CO)NC(=O)[C@@H]1CCCN1c1nccc(Oc2cccc(C)c2)n1 (some centres not stated)	0	3	6	1	4	0	0	0	7	0	8
Nc1nc(N2CCOCC2)cc(N2CCC(C(=O)NCCc3ccc(O)cc3)CC2)n1	0	0	5	11	0	0	2	0	8	12	3
CN(CCCn1ccnc1)C(=O)[C@@H]1CCCN1c1nccc(Nc2ccccc2)n1	1	5	24	0	0	0	3	4	1	15	6
O=C(NCc1cccnc1)c1cccc(-c2ccc(Nc3ccc4ncsc4c3)nn2)c1	4	28	0	40	28	0	11	43	0	54	51
O=C(NC1Cc2ccccc2C1)c1cccc(Nc2ccnc(N3CCN(c4ccccc4)CC3)n2)c1	0	1	2	0	3	0	6	0	1	9	3
O=C(NC[C@@H]1CCCO1)c1cccc(Nc2nccc(Nc3ccc4ncsc4c3)n2)c1	3	13	38	0	30	57	19	87	12	36	87
Cc1cccc(CN2CCN(c3cc(N(C)c4cccc(C)c4)ncn3)CC2)c1	3	2	0	8	2	0	4	0	1	4	5
CN(C)CC(C)(C)CNC(=O)[C@@H]1CCCN1c1nccc(Nc2ccccc2)n1	10	0	9	0	2	0	1	12	0	10	2
CN(CCc1ccccn1)C(=O)c1cccc(Nc2nccc(Nc3ccc4ncsc4c3)n2)c1	0	7	12	0	27	17	13	72	19	16	53
COc1cccc(Nc2cc(N3CCC[C@H]3C(=O)NCCN3CCCCC3)nc(N)n2)c1	0	0	12	0	2	0	2	13	0	0	3

Second part, the compound after the results:

inhibition [1] [%]	inhibition [2] [%]	inhibition [3] [%]	inhibition [4] [%]	inhibition [5] [%]	inhibition [6] [%]	inhibition [7] [%]	inhibition [8] [%]	inhibition [9] [%]	inhibition [10] [%]	inhibition [11] [%]	Structure (SMILES)
0	6	5	8	4	0	2	0	4	0	1	CN(C)c1ccc(C(=O)N2CCN(c3ncnc4c3CN(Cc3ccccc3)CC4)CC2)c2ccccc12
1	3	2	1	0	0	6	4	11	8	32	COc1cccc(Nc2cc(Nc3cccc(C(=O)NCCCn4ccnc4)c3)nc(N)n2)c1
0	4	8	0	6	0	6	0	0	0	4	Cc1cccc(Oc2ccnc(N3CCC[C@H]3C(=O)NCc3cccnc3)n2)c1
0	0	0	3	4	0	3	0	5	1	1	O=C(c1nc(SCc2ccc(Cl)cc2)n2ccccc12)N1CCN(c2ncnc3c2CN(Cc2ccccc2)CC3)CC1
5	0	2	0	0	0	2	14	0	14	0	Cc1cccc(N(C)c2cc(N3CCN(CC(=O)Nc4nc(-c5ccccc5)cs4)CC3)ncn2)c1
0	0	17	1	5	0	0	0	12	0	1	Nc1nc(Nc2ccccc2)cc(N2CCC(C(=O)NCCc3ccccn3)CC2)n1
0	3	4	6	5	0	1	0	16	0	2	Cc1cccc(Oc2ccnc(N3CCN(CC(=O)Nc4cccc5c4CCCC5)CC3)n2)c1
1	0	3	0	1	0	2	0	3	9	7	Cc1cccc(Oc2ccnc(N3CCC[C@H]3C(=O)NCCCn3ccnc3)n2)c1
0	0	6	6	3	0	0	5	0	0	3	Cc1cccc(N(C)c2cc(Nc3cccc(C(=O)N(CC(C)C)CC(C)C)c3)ncn2)c1
1	0	7	0	4	0	4	0	2	7	3	Cc1ccc(CN2CCN(c3nccc(C(C#N)c4ccccn4)n3)CC2)cc1 (configuration not stated)
